Measurements: ChEMBL document CHEMBL3769316, “Discovery of novel heteroarylmethylcarbamodithioates as potent anticancer agents: Synthesis, structure-activity relationship analysis and biological evaluation” (Eur J Med Chem, 2016)
Activity calls are given as the source filed them. No cut-off for these calls is given here.

Legend:
Assay type in all cases: functional, cell-based
[1] = tested on: MDA-MB-468; assay: Cytotoxicity against human MDA-MB-468 cells after 72 hrs by alamar blue assay; conditions: MDA-MB-468, 72 h
Summary of the method: (§1)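 Cells seeded and cultured overnight, then exposed to compound at varying concentrations for 72 h. Cells were then incubated 2-4 h in medium containing 10% Alamar blue, and fluorescence was read at ex 530/em 590 nm. Dose-response curves used at least five concentrations, and IC50 (50% growth inhibition) was taken from these curves. Culture was at 37 °C.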

[2] = tested on: SK-BR-3; assay: Cytotoxicity against human SK-BR-3 cells after 72 hrs by alamar blue assay; conditions: SK-BR-3, 72 h; summary of the method: as §1
[3] = Cytotoxicity against human Bel7402 cells after 72 hrs by alamar blue assay; conditions: Bel-7402, 72 h; summary of the method: as §1
[4] = Cytotoxicity against human HL60 cells after 72 hrs by alamar blue assay; conditions: HL-60, 72 h; summary of the method: as §1
[5] = tested on: PC-3; assay: Induction of mitotic arrest in human PC3 cells assessed as increase in MPM-2 level at 40 nM after 24 hrs by Western blot method
Summary of the method: (§2)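 PC-3 cells were treated 24 h with compound (0.5-4 µM) or taxol (40 nM) as positive control, then lysed in RIPA with PMSF and protease inhibitors. Lysates were run on SDS-PAGE and transferred to PVDF, which was blocked with 5% milk for 1 h. Membranes were probed overnight at 4 °C for MPM-2 (1:1000), phospho-H3 (1:600) or β-actin (1:1000), followed by HRP secondary and chemiluminescence.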

[6] = tested on: PC-3; assay: Induction of mitotic arrest in human PC3 cells assessed as increase in multipolar spindle formation at 40 nM after 6 hrs using DAPI staining by immunofluorescence-based laser scanning confocal microscopy
Summary of the method: (§3)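 PC-3 cells on confocal dishes were exposed 6 h to compound (2 µM) or taxol (40 nM), then fixed in 4% paraformaldehyde overnight at 4 °C and blocked. They were stained overnight at 4 °C with anti-β-tubulin and anti-γ-tubulin (1:100 each), then 1 h with Alexa Fluor 488/647 secondaries, and co-stained for DNA. Spindles and centrosomes were imaged by confocal microscopy.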

[7] = tested on: PC-3; assay: Induction of mitotic arrest in human PC3 cells assessed as increase in histone H3 phosphorylation at Ser10 at 40 nM after 24 hrs by Western blot method; summary of the method: as §2
[8] = tested on: PC-3; assay: Induction of mitotic arrest in human PC3 cells assessed as increase in supernumerary centrosome formation at 40 nM after 6 hrs using DAPI staining by immunofluorescence-based laser scanning confocal microscopy; summary of the method: as §3

Row | SMILES | IC50 [1] [µM] | IC50 [2] [µM] | IC50 [3] [µM] | IC50 [4] [µM] | Activity [5] | Activity [6] | Activity [7] | Activity [8]
1 | S=C(NCc1cccnc1)SCCc1nnc(-c2ccco2)o1 | 3.32 | 0.81 | 1.59 |  |  |  |  | 
2 | OCCSC(=S)NCc1cccnc1 | 6.61 | 1.32 | 3.65 |  |  |  |  | 
3 | S=C(NCc1cccnc1)SCCc1nnc(-c2ccc(Cl)cc2)o1 | 1.98 | 0.86 | 1.26 |  |  |  |  | 
4 | N#CCCSC(=S)NCc1nnc(-c2ccccc2)o1 |  |  | 25.7 | 14.2 |  |  |  | 
5 | CCCCOC(=O)CCSC(=S)NCc1cccnc1 | 12.8 | 4.46 | 6.35 |  |  |  |  | 
6 | O=C(CCSC(=S)NCc1cccnc1)NCc1ccccc1 | > 100 | > 100 | > 100 |  |  |  |  | 
7 | S=C(NCc1cccnc1)SCCc1nnc(-c2ccsc2)o1 | 3.26 | 1.03 | 1.23 |  |  |  |  | 
8 | CC(=O)CCSC(=S)NCc1cccnc1 | 4.22 | 1.12 | 3.43 |  |  |  |  | 
9 | Cc1cc(CNC(=S)SCCC#N)n(C)n1 |  |  | 4.26 | 4.17 |  |  |  | 
10 | S=C(NCc1cccnc1)SCCc1nnc(-c2cc3ccccc3s2)o1 | 6.77 | 5.32 | 6.89 |  |  |  |  | 
11 | N#CCCSC(=S)NCc1cncs1 |  |  | 296 | 109 |  |  |  | 
12 | S=C(NCc1cccnc1)SCCn1nc2ccccc2n1 | 11.6 | 0.98 | 2.66 |  |  |  |  | 
13 | S=C(NCc1cccnc1)SCCc1nnn[nH]1 | > 100 | > 100 | 57.7 |  |  |  |  | 
14 | Fc1ccccc1-c1nnc(CCSC(=S)NCc2cccnc2)o1 | 3.42 | 4.69 | 5.54 |  |  |  |  | 
15 | N#CCCSC(=S)NCc1cnc2ccccc2c1 |  |  | 96.4 | 5.18 |  |  |  | 
16 | S=C(NCc1cccnc1)SCCc1nnc(-c2cc[nH]c2)o1 | 2.04 | 0.82 | 1.17 |  |  |  |  | 
17 | CC1(C)OB(CCCSC(=S)NCc2cccnc2)OC1(C)C | 6.62 | 6.82 | 4.27 |  |  |  |  | 
18 | FC(F)(F)c1ccc(-c2nnc(CCSC(=S)NCc3cccnc3)o2)cc1 | 5.49 | 2.4 | 1.22 |  |  |  |  | 
19 | S=C(NCc1cccnc1)SCCc1nnc(-c2cnccn2)o1 | 1.71 | 1.29 | 1.43 |  |  |  |  | 
20 | S=C(NCc1cccnc1)SCCc1nnc(-c2ccc3ccccc3n2)o1 | 3.5 | 0.79 | 1.95 |  |  |  |  | 
21 | O=C(O)CCSC(=S)NCc1cccnc1 | 9.32 | 7.97 | 7.42 |  |  |  |  | 

Row | SMILES | IC50 [1] [µM] | IC50 [2] [µM] | IC50 [3] [µM] | IC50 [4] [µM] | Activity [5] | Activity [6] | Activity [7] | Activity [8]
22 | O=S(=O)(O)CCCSC(=S)NCc1cccnc1 | 11.1 | 6.77 | 6.59 |  |  |  |  | 
23 | S=C(NCc1cccnc1)SCCc1nc2ccccc2[nH]1 | 11.5 | 1.69 | 9.3 |  |  |  |  | 
24 | S=C(NCc1cccnc1)SCCc1nnc(-c2cccs2)o1 | 3.41 | 1.07 | 1.34 |  |  |  |  | 
25 | CC(=O)O[C@H]1C(=O)[C@@]2(C)[C@H]([C@H](OC(=O)c3ccccc3)[C@]3(O)C[C@H](OC(=O)[C@H](O)[C@@H](NC(=O)c4ccccc4)c4ccccc4)C(C)=C1C3(C)C)[C@]1(OC(C)=O)CO[C@@H]1C[C@@H]2O |  |  |  |  | Active | Active | Active | Active
26 | O=[N+]([O-])c1ccc(-c2nnc(CCSC(=S)NCc3cccnc3)o2)cc1 | 4.6 | 1.54 | 1.84 |  |  |  |  | 
27 | S=C(NCc1cccnc1)SCCc1nc2ccccc2o1 | 4.3 | 0.82 | 2.88 |  |  |  |  | 
28 | COc1ccc(-c2nnc(CCSC(=S)NCc3cccnc3)o2)cc1 | 5.22 | 2.96 | 1.54 |  |  |  |  | 
29 | S=C(NCc1cccnc1)SCCc1nnc(-c2ccc3ncccc3c2)o1 | 1.69 | 0.85 | 1.79 |  |  |  |  | 
30 | N#CCCSC(=S)NCc1nnc(-c2ccccc2)s1 |  |  | 18.7 | 11.8 |  |  |  | 
31 | S=C(NCc1cccnc1)SCCc1nc(-c2ccccc2)no1 | 10.1 | 1.29 | 2.8 |  |  |  |  | 
32 | NC(=O)CCSC(=S)NCc1cccnc1 | 4.63 | 1.16 | 3.33 |  |  |  |  | 
33 | N#CCCSC(=S)NCc1cccnc1 | 9.53 | 2.84 | 1.03 | 0.74 |  |  |  | 
34 | N#CCCSC(=S)NCc1cnc(N2CCOCC2)nc1 |  |  | 22.4 | 5.03 |  |  |  | 
35 | CN1CCOc2cc(CNC(=S)SCCC#N)cnc21 |  |  | 327 | 82.8 |  |  |  | 
36 | S=C(NCc1cccnc1)SCCc1nc2ccccc2s1 | 9.71 | 1.39 | 3.56 |  |  |  |  | 
37 | S=C(NCc1cccnc1)SCCc1nnc(-c2cccnc2)o1 | 3.16 | 0.8 | 1.37 |  |  |  |  | 
38 | CCOP(=O)(CCSC(=S)NCc1cccnc1)OCC | 60.4 | 51 | 50.8 |  |  |  |  | 
39 | Cc1c(CNC(=S)SCCC#N)cnn1-c1ccccc1 |  |  | 24.9 | 6.05 |  |  |  | 
40 | Cn1cccc1CNC(=S)SCCC#N |  |  | 227 | 282 |  |  |  | 
41 | Cc1cc(-c2nnc(CCSC(=S)NCc3cccnc3)o2)no1 | 6.14 | 1.73 | 1.68 |  |  |  |  | 
42 | Cc1nc(-c2ccccc2)oc1CNC(=S)SCCC#N |  |  | 17.9 | 7.88 |  |  |  | 
